Reference: article PMC7293934 (Neuropharmacology, 2020)
Where “and” joins values, the source holds several entries; their conditions need not be identical. Equal entries are not always repeated. Entries after “also recorded” stand apart in the source; their conditions may differ. Where two headings read alike, the source gives them in different places.

Key:
[1] = tested on: recombinant GluN1/2A/2C; conditions: ref Bhattacharya et al., 2018; cited from earlier work
[2] = target: T1, GluN1/2D (Rattus norvegicus, UniProt P35439+Q62645); assay type: cell-based; conditions: for Increase in glutamate potency / Increase in glycine potency: 10 μM modulator; for Increase in glutamate potency: 50 μM glycine; for Increase in glycine potency: 100 μM glutamate; for Increase in potencies of co-agonists glutamate and glycine: summary statement
T1 sequence (Q62645 28-1323, other chains not shown): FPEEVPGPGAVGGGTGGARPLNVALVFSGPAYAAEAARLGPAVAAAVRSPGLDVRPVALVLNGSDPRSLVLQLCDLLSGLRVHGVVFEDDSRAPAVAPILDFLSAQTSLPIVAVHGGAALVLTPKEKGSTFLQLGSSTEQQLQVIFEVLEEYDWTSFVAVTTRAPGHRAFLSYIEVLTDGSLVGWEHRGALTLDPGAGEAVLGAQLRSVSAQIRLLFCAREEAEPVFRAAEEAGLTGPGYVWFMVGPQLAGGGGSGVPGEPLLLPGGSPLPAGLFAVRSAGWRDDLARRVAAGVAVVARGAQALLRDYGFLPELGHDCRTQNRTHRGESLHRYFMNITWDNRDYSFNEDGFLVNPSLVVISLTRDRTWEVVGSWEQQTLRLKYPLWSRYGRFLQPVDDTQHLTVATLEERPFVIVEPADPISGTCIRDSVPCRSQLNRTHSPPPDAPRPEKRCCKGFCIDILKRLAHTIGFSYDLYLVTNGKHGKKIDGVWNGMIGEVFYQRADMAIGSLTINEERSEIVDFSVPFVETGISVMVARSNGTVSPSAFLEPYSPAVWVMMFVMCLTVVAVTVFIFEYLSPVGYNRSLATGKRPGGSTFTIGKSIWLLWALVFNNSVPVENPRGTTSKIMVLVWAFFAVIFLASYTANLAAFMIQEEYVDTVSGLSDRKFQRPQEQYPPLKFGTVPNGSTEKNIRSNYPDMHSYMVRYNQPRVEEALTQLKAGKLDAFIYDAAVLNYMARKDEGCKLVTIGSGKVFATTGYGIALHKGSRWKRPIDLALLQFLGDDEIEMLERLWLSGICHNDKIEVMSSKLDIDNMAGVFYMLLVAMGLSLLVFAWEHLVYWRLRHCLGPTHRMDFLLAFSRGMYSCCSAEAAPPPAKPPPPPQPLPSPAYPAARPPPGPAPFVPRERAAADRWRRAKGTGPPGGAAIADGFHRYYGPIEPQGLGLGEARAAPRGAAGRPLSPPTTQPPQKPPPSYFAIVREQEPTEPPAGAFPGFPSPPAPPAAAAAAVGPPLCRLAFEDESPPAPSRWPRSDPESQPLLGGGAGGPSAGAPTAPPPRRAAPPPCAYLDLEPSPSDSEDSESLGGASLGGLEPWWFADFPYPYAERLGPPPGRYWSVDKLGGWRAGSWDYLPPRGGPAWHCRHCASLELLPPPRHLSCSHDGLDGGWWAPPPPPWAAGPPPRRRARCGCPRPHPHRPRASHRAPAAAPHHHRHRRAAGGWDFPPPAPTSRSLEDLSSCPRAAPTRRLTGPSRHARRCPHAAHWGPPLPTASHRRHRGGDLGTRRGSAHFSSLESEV

[3] = tested on: NMDA receptor-mediated responses of STN neurons; conditions: ref Swanger et al., 2015; cited from earlier work
[4] = tested on: hippocampal CA1 pyramidal neurons; conditions: ref Perszyk et al., 2016; cited from earlier work
[5] = tested on: hippocampal interneurons; conditions: ref Perszyk et al., 2016; cited from earlier work
[6] = tested on: native NMDA receptors expressed by STN neurons; assay type: cell-based, mouse
In short: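 Sagittal 300 μm slices containing STN were cut from P12–18 C57BL/6J mice of either sex. Recording was at 32°C in aCSF with 0.2 mM Mg2+, 20 μM DNQX and 10 μM gabazine, using a Cs-based internal with QX-314, at −40 mV. Internal capsule stimulation was given every 30–60 s during 5–10 min baseline, then 10–15 min vehicle (0.01% DMSO) or 10 μM test compound, then 400 μM DL-APV. Charge transfer was taken as EPSC area.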

[7] = tested on: native NMDA receptors expressed by hippocampal CA1 pyramidal neurons; assay type: cell-based, mouse
In short: (§1)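 Transverse 300 μm ventral hippocampal slices were cut from P12–18 C57BL/6J mice. Recording was at 32°C in aCSF with 0.2 mM Mg2+, 20 μM DNQX and 10 μM gabazine, using a Cs-based internal. Visually identified CA1 stratum radiatum/lacunosum moleculare interneurons or CA1 pyramidal neurons were held at +40 mV, with Schaffer collateral stimulation every 30–60 s. Sequence was baseline 5–10 min, 10 μM test compound 10–15 min, then 400 μM DL-APV.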

[8] = tested on: native NMDA receptors expressed by STN neurons; assay type: cell-based, mouse; conditions: APV 400 μM superfusion
[9] = tested on: native NMDA receptors expressed by hippocampal interneurons; assay type: cell-based, mouse
In short: as §1

[10] = target: T1, GluN1/2D; assay: Fast-application whole-cell patch-clamp electrophysiology, HEK293 cells; assay type: cell-based; conditions: 10 μM glycine
In short: (§2)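 HEK293 cells on poly-D-lysine coverslips in DMEM with 10% dialyzed FBS were calcium-phosphate transfected with GFP, GluN1 and GluN2 cDNAs (1:1:1), with 200 μM D,L-APV and 200 μM 7-chlorokynurenic acid in the medium. About 24 h later, whole-cell recordings were made at 20°C and −60 mV on lifted cells using piezo-driven theta-glass exchange. Cells were accepted at <1000 pA and <10 MΩ series resistance.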

[11] = target: GluN1/2B (Rattus norvegicus, UniProt P35439+Q00960); assay type: cell-based
In short: (§3)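 Rat GluN1 with GluN2A or GluN2B was expressed from cRNA in Xenopus oocytes. Oocytes were used 2–4 days later and preinjected with 50 mM BAPTA 10–30 min before recording. Two-electrode voltage clamp was at −40 mV and 21–23°C in Ba2+-containing solution, pH 7.4. […] Responses as % of agonist alone were Hill-fitted for EC50, nH and maximal modulation. At least 4 oocytes from ≥2 frogs were used.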

[12] = tested on: kainate (GluK1–2) receptors; assay type: cell-based; conditions: 10 μM PTC-174; activated by 100 μM glutamate; concanavalin A pre-incubation
In short: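 Oocytes expressing GluK1 or GluK2 were incubated 10 min in 1 mg/ml concanavalin A in recording solution. They were then clamped at −40 mV at 21–23°C in Ba2+-containing solution, pH 7.4. […] Responses were normalized to control without test compound, from 5–8 oocytes.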

[13] = CNS exposure after systemic administration; assay type: in vivo; conditions: no data shown
[14] = target: GluN1/2BC1/2DC2 (triheteromeric GluN1/2B/2D) (Rattus norvegicus, UniProt P35439+Q00960+Q62645); assay type: cell-based; conditions: Hill slope of PTC-174 concentration-response
[15] = tested on: AMPA (GluA1–4) receptors; assay: Two-electrode voltage-clamp electrophysiology, selectivity over AMPA receptors; assay type: cell-based; conditions: 10 μM PTC-174; activated by 30 μM kainate
In short: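 GluA1–4 AMPA receptors were expressed from cRNA in Xenopus oocytes. Two-electrode voltage clamp was at −40 mV and 21–23°C in Ba2+-containing solution, pH 7.4. Currents were evoked by 30 μM kainate with and without 10 μM test compound (DMSO <0.1%). Responses were normalized to control without test compound, from 5–8 oocytes.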

[16] = target: T2, GluN1/2C (Rattus norvegicus, UniProt P35439+Q00961); assay: Fast-application whole-cell patch-clamp electrophysiology, HEK293 cells; assay type: cell-based; conditions: 10 μM PTC-174 continuous; 3–5 ms 1 mM glutamate; 10 μM glycine
T2 sequence (Q00961 20-1237, other chains not shown): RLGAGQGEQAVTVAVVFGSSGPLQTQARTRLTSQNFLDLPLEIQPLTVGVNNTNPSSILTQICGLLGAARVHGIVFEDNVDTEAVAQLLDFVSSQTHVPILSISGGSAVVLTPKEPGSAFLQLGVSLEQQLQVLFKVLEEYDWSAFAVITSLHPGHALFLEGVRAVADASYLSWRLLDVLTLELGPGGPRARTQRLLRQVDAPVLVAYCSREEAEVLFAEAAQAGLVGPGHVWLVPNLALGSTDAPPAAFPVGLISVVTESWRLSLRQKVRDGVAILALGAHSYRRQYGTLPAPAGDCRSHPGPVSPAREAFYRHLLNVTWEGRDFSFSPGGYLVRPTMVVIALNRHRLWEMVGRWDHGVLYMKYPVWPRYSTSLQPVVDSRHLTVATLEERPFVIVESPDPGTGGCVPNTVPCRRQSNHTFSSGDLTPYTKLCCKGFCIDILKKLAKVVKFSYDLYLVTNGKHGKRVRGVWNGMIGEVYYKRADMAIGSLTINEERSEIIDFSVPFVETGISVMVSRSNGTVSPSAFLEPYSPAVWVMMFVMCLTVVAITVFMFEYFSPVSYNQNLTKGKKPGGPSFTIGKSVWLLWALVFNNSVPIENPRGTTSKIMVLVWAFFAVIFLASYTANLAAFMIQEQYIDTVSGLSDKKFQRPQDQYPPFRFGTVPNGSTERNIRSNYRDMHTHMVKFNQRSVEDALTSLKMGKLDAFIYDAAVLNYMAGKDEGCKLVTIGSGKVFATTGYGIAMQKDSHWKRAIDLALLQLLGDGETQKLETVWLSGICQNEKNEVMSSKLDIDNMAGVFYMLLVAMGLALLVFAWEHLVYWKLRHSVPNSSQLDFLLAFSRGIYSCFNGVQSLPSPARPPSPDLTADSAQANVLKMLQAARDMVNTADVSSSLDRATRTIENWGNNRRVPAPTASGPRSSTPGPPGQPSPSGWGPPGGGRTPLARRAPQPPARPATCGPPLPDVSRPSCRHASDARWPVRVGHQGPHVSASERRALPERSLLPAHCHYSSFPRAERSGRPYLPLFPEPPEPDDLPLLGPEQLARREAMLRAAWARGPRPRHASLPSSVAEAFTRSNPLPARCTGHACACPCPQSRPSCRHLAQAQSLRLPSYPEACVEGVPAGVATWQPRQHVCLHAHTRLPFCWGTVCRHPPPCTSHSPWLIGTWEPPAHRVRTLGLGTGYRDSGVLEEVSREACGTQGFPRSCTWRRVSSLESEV
In short: as §2

[17] = target: GluN1/2CC1/2CC2-NK (Rattus norvegicus, UniProt P35439+Q00961, N612K); assay type: cell-based; conditions: for EC50: EC50, 100 μM glutamate + 50 μM glycine; for nH: Hill slope
GluN1/2CC1/2CC2-NK, sequence (Q00961 20-836 N612K, other chains not shown): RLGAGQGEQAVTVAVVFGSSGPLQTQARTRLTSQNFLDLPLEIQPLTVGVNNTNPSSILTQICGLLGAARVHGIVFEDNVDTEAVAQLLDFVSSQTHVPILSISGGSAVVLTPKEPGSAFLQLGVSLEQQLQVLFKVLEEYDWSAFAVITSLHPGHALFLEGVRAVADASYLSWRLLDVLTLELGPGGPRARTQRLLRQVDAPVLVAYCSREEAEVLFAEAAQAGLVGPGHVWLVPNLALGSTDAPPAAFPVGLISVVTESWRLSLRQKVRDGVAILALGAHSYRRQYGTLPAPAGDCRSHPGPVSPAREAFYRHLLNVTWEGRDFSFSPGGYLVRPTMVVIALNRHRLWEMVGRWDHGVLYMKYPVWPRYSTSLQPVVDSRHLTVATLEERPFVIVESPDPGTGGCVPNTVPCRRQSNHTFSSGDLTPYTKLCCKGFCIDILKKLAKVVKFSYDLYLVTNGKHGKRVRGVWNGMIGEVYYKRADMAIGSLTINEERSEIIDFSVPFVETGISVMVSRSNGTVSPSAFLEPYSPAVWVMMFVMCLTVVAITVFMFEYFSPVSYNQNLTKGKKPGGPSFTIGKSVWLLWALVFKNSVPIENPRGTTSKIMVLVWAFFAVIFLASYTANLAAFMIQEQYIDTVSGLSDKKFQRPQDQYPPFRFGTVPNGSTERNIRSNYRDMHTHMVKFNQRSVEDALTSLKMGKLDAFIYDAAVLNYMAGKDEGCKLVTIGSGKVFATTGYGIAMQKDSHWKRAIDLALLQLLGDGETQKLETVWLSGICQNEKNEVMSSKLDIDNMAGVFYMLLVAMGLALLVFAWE

[18] = target: GluN1/2AC1/2BC2 (triheteromeric GluN1/2A/2B) (Rattus norvegicus, UniProt P35439+Q00959+Q00960); assay type: cell-based
GluN1/2AC1/2BC2 (triheteromeric GluN1/2A/2B), sequence (Q00959 23-1464, other chains not shown): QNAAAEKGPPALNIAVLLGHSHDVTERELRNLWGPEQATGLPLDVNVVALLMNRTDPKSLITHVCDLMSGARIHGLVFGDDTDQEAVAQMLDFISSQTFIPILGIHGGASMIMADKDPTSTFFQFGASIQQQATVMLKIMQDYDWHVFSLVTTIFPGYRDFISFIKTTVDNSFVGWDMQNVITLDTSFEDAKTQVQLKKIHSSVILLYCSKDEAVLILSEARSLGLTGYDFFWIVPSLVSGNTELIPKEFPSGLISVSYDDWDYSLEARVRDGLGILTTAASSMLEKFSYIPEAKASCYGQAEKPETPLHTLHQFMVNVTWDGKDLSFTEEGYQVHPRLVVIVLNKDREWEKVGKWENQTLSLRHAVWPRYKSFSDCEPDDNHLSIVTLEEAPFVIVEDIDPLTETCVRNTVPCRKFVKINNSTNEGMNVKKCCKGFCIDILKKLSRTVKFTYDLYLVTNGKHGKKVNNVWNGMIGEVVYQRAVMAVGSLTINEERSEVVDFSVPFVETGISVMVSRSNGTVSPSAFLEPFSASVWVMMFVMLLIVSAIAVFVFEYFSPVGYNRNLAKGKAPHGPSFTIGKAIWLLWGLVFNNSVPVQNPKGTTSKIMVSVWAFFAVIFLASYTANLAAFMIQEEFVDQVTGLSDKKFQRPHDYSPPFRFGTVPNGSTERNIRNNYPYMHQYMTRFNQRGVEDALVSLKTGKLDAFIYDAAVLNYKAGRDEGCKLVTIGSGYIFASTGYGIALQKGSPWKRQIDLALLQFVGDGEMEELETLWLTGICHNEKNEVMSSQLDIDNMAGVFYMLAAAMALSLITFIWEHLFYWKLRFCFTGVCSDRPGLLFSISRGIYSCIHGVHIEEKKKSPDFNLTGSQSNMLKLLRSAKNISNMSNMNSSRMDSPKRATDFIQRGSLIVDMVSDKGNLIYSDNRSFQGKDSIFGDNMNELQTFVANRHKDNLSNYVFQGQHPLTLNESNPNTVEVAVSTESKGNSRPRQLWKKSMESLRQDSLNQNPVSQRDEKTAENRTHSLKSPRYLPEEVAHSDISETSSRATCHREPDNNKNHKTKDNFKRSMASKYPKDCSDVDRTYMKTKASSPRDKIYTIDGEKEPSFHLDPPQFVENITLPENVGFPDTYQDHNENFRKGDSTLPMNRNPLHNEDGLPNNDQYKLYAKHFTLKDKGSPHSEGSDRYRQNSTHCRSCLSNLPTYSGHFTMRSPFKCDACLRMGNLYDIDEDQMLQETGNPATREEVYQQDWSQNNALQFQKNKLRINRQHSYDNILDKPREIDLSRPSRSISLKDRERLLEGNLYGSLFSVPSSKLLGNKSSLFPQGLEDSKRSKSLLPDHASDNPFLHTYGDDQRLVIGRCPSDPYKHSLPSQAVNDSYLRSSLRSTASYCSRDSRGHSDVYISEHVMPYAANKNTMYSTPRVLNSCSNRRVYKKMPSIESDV

[19] = target: GluN1/2A (Rattus norvegicus, UniProt P35439+Q00959); assay type: cell-based
In short: as §3

[20] = target: GluN1/2AC1/2CC2-NK (triheteromeric GluN1/2A/2C) (Rattus norvegicus, UniProt P35439+Q00959+Q00961, N612K); assay type: cell-based; conditions: Hill slope; in the presence of 1 mM Mg2+
[21] = target: T2, GluN1/2C; assay type: cell-based
[22] = tested on: GluN1/2A; conditions: read-out: glycine EC50; in the absence of PTC-174; ref Yi et al. 2016; cited from earlier work
[23] = 10 μM PTC-174, 10 μM glutamate + 1 μM glycine
[24] = 100 μM glutamate + 50 μM glycine
[25] = Hill slope of PTC-174 concentration-response
[26] = relative to the response activated by glutamate + glycine + PTC-174
[27] = control (no modulator), continuous 50 μM glycine

## COc1ccc(OCC2c3cc(OC)c(OC)cc3CCN2C(=O)c2cccc(Cl)c2)cc1 (single isomer, unassigned; (+)) [(+)-CIQ, (3-Chlorophenyl){6,7-dimethoxy-1-[(4-methoxyphenoxy)methyl]-3,4-dihydro-2(1H)-isoquinolinyl}methanone]
[1]
  Efficacy relative to GluN1/2C: nearly as efficacious at recombinant GluN1/2A/2C as at GluN1/2C
[2]
  Increase in glutamate potency: no effect on glutamate potency
  Increase in glycine potency: no significant effect on glycine potency
  Increase in potencies of co-agonists glutamate and glycine: no effect on agonist potencies
[3]
  Effect on NMDA receptor-mediated responses of STN neurons: potentiate
[4]
  Effect on NMDA receptor-mediated EPSCs: no effect on NMDA receptor-mediated EPSCs
[5]
  Effect on EPSC decay time: did not affect the EPSC decay time

## NC(CCCP(=O)(O)O)C(=O)O (stereo not drawn) [APV, 2-Amino-5-phosphonovalerate, reference compound]
[6]; APV 400 μM superfusion
  Effect on NMDA receptor-mediated EPSCs: completely blocked the NMDA receptor-mediated EPSCs
[7]; APV 400 μM superfusion
  Effect on NMDA receptor-mediated EPSCs: completely blocked the NMDA receptor-mediated EPSCs
[8]
  Effect on NMDA-evoked current: eliminated; also recorded: completely blocked the response to NMDA
[9]; APV 400 μM superfusion
  Effect on NMDA receptor-mediated EPSCs: completely blocked the NMDA receptor-mediated EPSCs

## CC(C)(C)c1ccc(-c2nc3n(c(=O)c2C#N)CCCS3)cn1 [PTC-174, 8-(6-(tert-butyl)pyridin-3-yl)-6-oxo-3,4-dihydro-2H,6H-pyrimido[2,1-b][1,3]thiazine-7-carbonitrile]
[10]; 10 μM PTC-174 continuous, 3–5 ms 1 mM glutamate
  Enhancement of peak responses: 5.3 fold
[10]; 10 μM PTC-174 present before and during 1 mM glutamate exposure
  Potentiation of response to 2 second glutamate application: 6.3 fold
[11]; [23]
  Potentiation of responses at low glycine: 1.8 fold
[11]; [24]
  Maximal modulation (% control): 180 ± 4 % control
[11]; [25]
  nH: 1.3
[11]; maximal glutamate plus glycine
  Maximal potentiation of current responses: 1.8 fold
[2]; [23]
  Potentiation of responses at low glycine: ~ 10 fold
[2]
  Increase in glutamate potency: 2.5 fold
  Increase in glycine potency: 4.8 fold
  Increase in potencies of co-agonists glutamate and glycine: 2- to 5 fold
[2]; [24]
  Maximal modulation (% control): 1265 ± 67 % control
[2]; [25]
  nH: 1.2
[2]; maximal glutamate plus glycine
  Maximal potentiation of current responses: > 10 fold and 13 fold
[12]
  Effect on current responses: did not affect current responses
[13]
  CNS exposure: readily achieves CNS exposure after systemic administration
[14]
  nH: 1.0
[15]
  Effect on current responses: did not affect current responses
[16]
  Enhancement of peak responses: 3.7 fold
[6]; 10 μM PTC-174, −40 mV, baseline 12.9 ± 1.4
  Charge transfer: 15.9 ± 2.4 pA·S
[6]; 10 μM PTC-174, −40 mV, baseline 49.6 ± 5.5
  τfast: 69.3 ± 10.1 ms
[6]; 10 μM PTC-174, −40 mV, baseline 111.0 ± 7.1
  τw (weighted EPSC decay time constant): 166.7 ± 21.3 ms and 166.7 ± 2.1 ms
[6]; 10 μM PTC-174, −40 mV, baseline 226.2 ± 21.8
  τslow: 397.7 ± 131.5 ms
[17]; in the presence of 1 mM Mg2+
  EC50: 4.5 ± 0.2 µM
  nH: 1.2
[17]; without Mg2+
  EC50: 5 ± 0.5 µM
  nH: 1.4
[18]
  EC50: 19.7 ± 1.5 µM
[18]; [25]
  nH: −1.0
[18]; maximal glutamate plus glycine
  Effect on current responses (in words): partial inhibition; also recorded: partial antagonist
[7]; 10 μM PTC-174, +40 mV, baseline 56.0 ± 3.3
  τfast: 64.3 ± 9.3 ms
[7]; 10 μM PTC-174, +40 mV, baseline 150.1 ± 10.0
  τw (weighted EPSC decay time constant): 187.3 ± 20.0 ms
[7]; 10 μM PTC-174, +40 mV, baseline 382.5 ± 38.8
  τslow: 416.1 ± 36.9 ms
[9]; 10 μM PTC-174, +40 mV, baseline 113.7 ± 27.2
  τfast: 147.3 ± 46.5 ms
[9]; 10 μM PTC-174, +40 mV, baseline 132.6 ± 20.1
  Peak amplitude: 157 ± 23 pA and 156.6 ± 23.3 pA
[9]; 10 μM PTC-174, +40 mV, baseline 191.6 ± 6.6
  τw (weighted EPSC decay time constant): 292.0 ± 41.8 ms
[9]; 10 μM PTC-174, +40 mV, baseline 321.4 ± 36.0
  τslow: 522.4 ± 154.9 ms
[19]; [23]
  Potentiation of responses at low glycine: 1.6 fold
[19]; 100 μM glutamate + 50 μM glycine, control = response without PTC-174, inhibition
  Maximal modulation (% control): 39 ± 4 % control
[19]; [25]
  nH: −1.1
[19]; maximal glutamate plus glycine
  Effect on current responses (in words): concentration-dependent partial inhibition; also recorded: partial antagonist
[20]
  nH: 1.2
[21]; [23]
  Potentiation of responses at low glycine: ~ 10 fold
[21]; 10 μM modulator, 100 μM glutamate
  Increase in glycine potency: 4.7 fold
[21]; [24]
  Maximal modulation (% control): 1095 ± 29 % control
[21]; [25]
  nH: 1.2
[21]; maximal glutamate plus glycine
  Maximal potentiation of current responses: > 10 fold
[21]; [26]
  Current response to glutamate only + PTC-174: 1.5% ± 0.1
  Current response to glycine only + PTC-174: 4.0% ± 0.9
[21]; summary statement
  Increase in potencies of co-agonists glutamate and glycine: 2- to 5 fold

## N[C@@H](CCC(=O)O)C(=O)O [glutamate, reference compound]
[2]; [27]
  nH (glutamate): 1.7 and 1.5
[21]; [27]
  nH (glutamate): 1.3

## NCC(=O)O [glycine]
[22]
  EC50: 1.1 µM
